In assay [1] the test system is tyrosinase (Agaricus bisporus). In words: Inhibition of mushroom tyrosinase using L-DOPA substrate at 1000 uM.
The subject of assay [2] is tyrosinase (Agaricus bisporus). In words: Inhibition of mushroom tyrosinase using L-DOPA substrate at 10 uM.
Assay [3] concerns Radical scavenging activity. In words: Antioxidant activity assessed as DPPH radical scavenging activity. In kind it is functional. The gist of the method:
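Test compounds at a series of concentrations in DMSO/chloroform/methanol (1:8:4), mixed 1:1 (v/v) with 0.2 mM DPPH and incubated 30 min at 25 °C. Absorbance read at 520 nm from 0 s and every 300 s until plateau. Run in triplicate.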

Assay [4] can be described thus: Antioxidant activity assessed as Trolox equivalents of 0.001 mmol/L solution by ORAC assay. In kind it is functional.
In assay [5] the test system is tyrosinase (Agaricus bisporus). In words: Inhibition of mushroom tyrosinase using L-DOPA substrate at 100 uM.
The nature of assay [6]: Antioxidant activity assessed as Trolox equivalents of 1 mmol/L solution by FRAP assay. In kind it is functional. The gist of the method:
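FRAP reagent made daily from 300 mmol l⁻¹ acetate buffer (pH 3.6), 10 mmol l⁻¹ TPTZ and 20 mmol l⁻¹ FeCl3 (10:1:1). Trolox calibration 50–1000 μmol l⁻¹. Result given as Trolox equivalents of a 1 mmol l⁻¹ solution. Run in triplicate.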

The nature of assay [7]: Antioxidant activity assessed as Trolox equivalents of 0.01 mmol/L solution by ORAC assay. In kind it is functional.

For 6 molecules, inhibition, IC50 and Activity results are on record in ChEMBL document CHEMBL2311261, “Biocatalytic synthesis, structural elucidation, antioxidant capacity and tyrosinase inhibition activity of long chain fatty acid acylated derivatives of phloridzin and isoquercitrin” (Bioorg Med Chem, 2013).

For orientation: inhibition means the share of the control response that was lost under treatment. A high value points to a response far below the control. A word on the IC50: it is the midpoint of a concentration-inhibition curve. As for `CCCCC/C=C\C/C=C\CCCCCCCC(=O)OC[C@H]1O[C@@H](Oc2c(-c3ccc(O)c(O)c3)oc3cc(O)cc(O)c3c2=O)[C@H](O)[C@@H](O)[C@@H]1O`, the figures for the inhibition in assay [1], in assay [2] and in assay [5] were 80.6%, 32.1% and 73.3%, respectively. Also, the IC50 in assay [3] came to 60.4 µM. Further, the Activity in assay [4] worked out at 491 µmol/L; in assay [6], 340 µmol/L.

In the case of `CCCCCCCC/C=C\CCCCCCCC(=O)OC[C@H]1O[C@@H](Oc2c(-c3ccc(O)c(O)c3)oc3cc(O)cc(O)c3c2=O)[C@H](O)[C@@H](O)[C@@H]1O`, the inhibition in assay [1] came out at 62.4%; in assay [2] it was 38.9%; in assay [5] it was 47.5%. In assay [3], the IC50 is 38.2 µM. Also, the figures for the Activity in assay [4] and in assay [6] were 265 µmol/L and 536 µmol/L, respectively.

As for `CC/C=C\C/C=C\C/C=C\CCCCCCCC(=O)OC[C@H]1O[C@@H](Oc2c(-c3ccc(O)c(O)c3)oc3cc(O)cc(O)c3c2=O)[C@H](O)[C@@H](O)[C@@H]1O`, the values for the inhibition in assay [1], in assay [2] and in assay [5] were 85.5%, 55.8% and 78.8%, respectively. In assay [3], the half-maximal inhibitory concentration (IC50) worked out at 97.9 µM. The results for the Activity in assay [4] and in assay [6] were 490 µmol/L and 614 µmol/L, respectively.

On to `CCCCCCCCCCCCCCCCCC(=O)OC[C@H]1O[C@@H](Oc2c(-c3ccc(O)c(O)c3)oc3cc(O)cc(O)c3c2=O)[C@H](O)[C@@H](O)[C@@H]1O`, for which the IC50 in assay [3] turned out to be 42 µM. The Activity was found to be 310 µmol/L in assay [4] and 622 µmol/L in assay [6].

Take `O=C(CCc1ccc(O)cc1)c1c(O)cc(O)cc1O[C@@H]1O[C@H](CO)[C@@H](O)[C@H](O)[C@H]1O` [PHLORIZIN]: the Activity in assay [7] stood at 120 µmol/L. Also, the IC50 in assay [3] turned out to be 1490 µM.

With `O=c1c(O[C@@H]2O[C@H](CO)[C@@H](O)[C@H](O)[C@H]2O)c(-c2ccc(O)c(O)c2)oc2cc(O)cc(O)c12` [ISOQUERCETIN], the half-maximal inhibitory concentration (IC50) in assay [3] is 17.9 µM. The values for the Activity in assay [4] and in assay [6] were 473 µmol/L and 1500 µmol/L, respectively.
